Measured values taken from ChEMBL document CHEMBL4680134, “Structural optimization of natural product nordihydroguaretic acid to discover novel analogues as AcrB inhibitors” (Eur J Med Chem, 2020).

Experiments:
[1] = target: T1, Multidrug efflux pump subunit AcrB (Escherichia coli (strain K12)) (UniProt P31224); assay: Inhibition of AcrB in Escherichia coli BW25113 assessed as potentiation of erythromycin induced antibacterial activity by measuring erythromycin MIC at 32 ug/ml measured after 18 hrs by checkerboard titration method (reference value: 64 ug/ml); conditions: dose 32.0 µg/ml
T1 sequence (whole entry): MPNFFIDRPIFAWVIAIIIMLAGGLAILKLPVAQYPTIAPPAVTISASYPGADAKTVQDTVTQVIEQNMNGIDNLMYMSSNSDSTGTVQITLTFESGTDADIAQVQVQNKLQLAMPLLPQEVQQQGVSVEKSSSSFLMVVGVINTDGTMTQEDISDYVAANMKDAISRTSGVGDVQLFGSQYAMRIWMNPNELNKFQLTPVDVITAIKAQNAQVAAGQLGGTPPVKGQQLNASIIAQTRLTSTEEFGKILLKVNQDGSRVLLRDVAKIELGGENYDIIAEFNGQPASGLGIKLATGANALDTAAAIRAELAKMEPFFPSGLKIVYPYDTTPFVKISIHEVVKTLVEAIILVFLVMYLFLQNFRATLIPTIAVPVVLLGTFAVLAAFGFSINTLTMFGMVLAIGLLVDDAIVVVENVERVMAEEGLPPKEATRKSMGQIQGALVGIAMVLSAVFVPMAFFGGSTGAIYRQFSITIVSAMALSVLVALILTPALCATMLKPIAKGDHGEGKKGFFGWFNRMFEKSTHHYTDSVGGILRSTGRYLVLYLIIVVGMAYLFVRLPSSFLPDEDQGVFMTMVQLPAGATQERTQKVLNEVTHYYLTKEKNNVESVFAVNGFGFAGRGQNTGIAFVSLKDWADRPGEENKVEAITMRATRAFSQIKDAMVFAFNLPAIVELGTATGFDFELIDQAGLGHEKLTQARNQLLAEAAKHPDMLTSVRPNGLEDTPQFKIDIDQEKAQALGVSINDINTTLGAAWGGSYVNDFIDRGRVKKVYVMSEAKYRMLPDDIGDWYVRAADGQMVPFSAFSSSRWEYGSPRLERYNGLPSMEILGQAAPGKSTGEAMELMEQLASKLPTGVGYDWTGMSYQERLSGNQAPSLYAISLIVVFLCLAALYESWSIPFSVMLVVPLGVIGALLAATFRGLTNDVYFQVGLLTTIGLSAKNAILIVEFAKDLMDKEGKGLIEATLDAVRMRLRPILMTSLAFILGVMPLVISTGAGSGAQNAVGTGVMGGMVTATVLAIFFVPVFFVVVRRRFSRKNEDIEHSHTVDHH

[2] = target: T1, Multidrug efflux pump subunit AcrB (Escherichia coli (strain K12)); assay: Inhibition of AcrB in Escherichia coli BW25113 assessed as potentiation of rifampicin induced antibacterial activity by measuring rifampicin MIC at 32 ug/ml measured after 18 hrs by checkerboard titration method (reference value: 16 ug/ml); conditions: dose 32.0 µg/ml
[3] = Growth inhibition of Escherichia coli BW25113 expressing AcrB at 512 ug/ml after 18 hrs by broth microdilution assay; conditions: dose 512 µg/ml
Procedure, shortened: (§1)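 MIC determined by 96-well broth microdilution in E. coli BW25113 expressing AcrB ((+)AcrB) and an isogenic acrB-deleted strain ((-)AcrB). Used to set the compound concentrations for synergy testing that produce no direct antibacterial effect.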

[4] = target: T1, Multidrug efflux pump subunit AcrB (Escherichia coli (strain K12)); assay: Inhibition of AcrB in Escherichia coli BW25113 assessed as potentiation of tetraphenylphosphonium induced antibacterial activity by measuring tetraphenylphosphonium MIC at 32 ug/ml measured after 18 hrs by checkerboard titration method (reference value: 1024 ug/ml); conditions: dose 32.0 µg/ml
[5] = Growth inhibition of Escherichia coli harboring AcrB deletion mutant at 64 ug/ml after 18 hrs by broth microdilution assay; conditions: dose 64 µg/ml; procedure, shortened: as §1
[6] = target: T1, Multidrug efflux pump subunit AcrB (Escherichia coli (strain K12)); assay: Inhibition of AcrB in Escherichia coli BW25113 assessed as potentiation of tetraphenylphosphonium induced antibacterial activity by measuring tetraphenylphosphonium MIC at 64 ug/ml measured after 18 hrs by checkerboard titration method (reference value: 1024 ug/ml); conditions: dose 64.0 µg/ml
[7] = target: T1, Multidrug efflux pump subunit AcrB (Escherichia coli (strain K12)); assay: Inhibition of AcrB in Escherichia coli BW25113 assessed as potentiation of rifampicin induced antibacterial activity by measuring rifampicin MIC at 128 ug/ml measured after 18 hrs by checkerboard titration method (reference value: 16 ug/ml); conditions: dose 128.0 µg/ml
[8] = target: T1, Multidrug efflux pump subunit AcrB (Escherichia coli (strain K12)); assay: Inhibition of AcrB in Escherichia coli BW25113 assessed as potentiation of chloramphenicol induced antibacterial activity by measuring chloramphenicol MIC at 32 ug/ml measured after 18 hrs by checkerboard titration method (reference value: 8 ug/ml); conditions: dose 32.0 µg/ml
[9] = target: T1, Multidrug efflux pump subunit AcrB (Escherichia coli (strain K12)); assay: Inhibition of AcrB in Escherichia coli BW25113 assessed as potentiation of levofloxacin induced antibacterial activity by measuring levofloxacin MIC at 128 ug/ml measured after 18 hrs by checkerboard titration method (reference value: 0.06 ug/ml); conditions: dose 128.0 µg/ml
[10] = target: T1, Multidrug efflux pump subunit AcrB (Escherichia coli (strain K12)); assay: Inhibition of AcrB in Escherichia coli BW25113 assessed as potentiation of chloramphenicol induced antibacterial activity by measuring chloramphenicol MIC at 16 ug/ml measured after 18 hrs by checkerboard titration method (reference value: 8 ug/ml); conditions: dose 16.0 µg/ml
[11] = target: T1, Multidrug efflux pump subunit AcrB (Escherichia coli (strain K12)); assay: Inhibition of AcrB in Escherichia coli BW25113 assessed as potentiation of chloramphenicol induced antibacterial activity by measuring chloramphenicol MIC at 128 ug/ml measured after 18 hrs by checkerboard titration method (reference value: 8 ug/ml); conditions: dose 128.0 µg/ml
[12] = target: T1, Multidrug efflux pump subunit AcrB (Escherichia coli (strain K12)); assay: Inhibition of AcrB in Escherichia coli BW25113 assessed as potentiation of rifampicin induced antibacterial activity by measuring rifampicin MIC at 16 ug/ml measured after 18 hrs by checkerboard titration method (reference value: 16 ug/ml); conditions: dose 16.0 µg/ml
[13] = target: T1, Multidrug efflux pump subunit AcrB (Escherichia coli (strain K12)); assay: Inhibition of AcrB in Escherichia coli BW25113 assessed as potentiation of chloramphenicol induced antibacterial activity by measuring chloramphenicol MIC at 64 ug/ml measured after 18 hrs by checkerboard titration method (reference value: 8 ug/ml); conditions: dose 64.0 µg/ml
Cell membrane = assay: Induction of outer membrane permeabilization in wild type Escherichia coli BW25113 assessed as increase in nitrocefin hydrolysis at 128 ug/ml by spectrophotometry analysis; conditions: dose 128 µg/ml
Procedure, shortened: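 Outer-membrane permeability: intact E. coli treated with 10 µM CCCP to block nitrocefin efflux, then exposed to compound. Nitrocefin hydrolysis by periplasmic β-lactamase followed as increasing absorbance at 490 nm over time. Polymyxin B as permeabilizer control, untreated cells as baseline. Duplicate experiments on different days.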

[14] = target: T1, Multidrug efflux pump subunit AcrB (Escherichia coli (strain K12)); assay: Inhibition of AcrB in Escherichia coli BW25113 assessed as potentiation of levofloxacin induced antibacterial activity by measuring levofloxacin MIC at 16 ug/ml measured after 18 hrs by checkerboard titration method (reference value: 0.06 ug/ml); conditions: dose 16.0 µg/ml
[15] = target: T1, Multidrug efflux pump subunit AcrB (Escherichia coli (strain K12)); assay: Inhibition of AcrB in Escherichia coli BW25113 assessed as potentiation of tetraphenylphosphonium induced antibacterial activity by measuring tetraphenylphosphonium MIC at 16 ug/ml measured after 18 hrs by checkerboard titration method (reference value: 1024 ug/ml); conditions: dose 16.0 µg/ml

SMILES	MIC [1] [µg/mL]	MIC [2] [µg/mL]	growth inhibition (GI) [3]	MIC [4] [µg/mL]	growth inhibition (GI) [5]	MIC [6] [µg/mL]	MIC [7] [µg/mL]	MIC [8] [µg/mL]	MIC [9] [µg/mL]	MIC [10] [µg/mL]	MIC [11] [µg/mL]	MIC [12] [µg/mL]	MIC [13] [µg/mL]	Activity (Cell membrane)	MIC [14] [µg/mL]	MIC [15] [µg/mL]
Oc1ccc(CCCCCCc2ccc(O)c(O)c2)cc1O	64	16	Non-Toxic	512	Non-Toxic	512	16	8	0.06	8	8	16	8	Non-Toxic	0.06	–
Oc1ccc(CCCc2ccc(O)c(O)c2)cc1O	64	16	Non-Toxic	1020	Non-Toxic	512	16	8	0.06	8	8	16	8	–	0.06	1020
O=C(NCCc1ccc(O)c(O)c1)c1ccccc1O	64	16	Non-Toxic	1020	Non-Toxic	512	16	8	0.03	8	4	16	8	–	0.06	1020
O=C(NCCc1ccc(O)c(O)c1)c1ccc(O)c(O)c1	32	16	Non-Toxic	512	Non-Toxic	512	16	4	0.06	4	2	16	2	–	0.06	1020
C[C@H](Cc1ccc(O)c(O)c1)[C@@H](C)Cc1ccc(O)c(O)c1 [MASOPROCOL]	64	16	–	1020	–	1020	16	8	0.03	–	4	–	8	–	–	–
Oc1ccc(CCCCc2cc(O)c(O)c(O)c2)cc1O	64	16	Non-Toxic	512	Non-Toxic	512	16	8	0.06	8	8	16	8	–	0.06	512
O=C(NCCc1ccc(O)c(O)c1)c1ccc(Br)cc1	64	16	Non-Toxic	1020	Non-Toxic	1020	16	8	0.06	8	8	16	8	–	0.06	1020
Oc1ccc(CCCCc2ccc(O)c(O)c2)cc1O	64	16	Non-Toxic	1020	Non-Toxic	512	16	8	0.06	8	8	16	8	–	0.06	1020
O=C(NCCc1ccc(O)c(O)c1)c1ccc(C(F)(F)F)cc1	64	16	Non-Toxic	1020	Non-Toxic	1020	16	8	0.03	8	8	16	8	–	0.06	1020
